Experimental data as given in PMC8547165 (Environmental science & technology, 2021).

Key:
[1] = QAC levels in human blood; type: in vivo; details: human serum, n = 111; for Median concentration: non-detects = 1/2 MDL
[2] = Hepatic clearance in vitro-in vivo extrapolation; parameters: species or system human; details: IVIVE
Outline: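 Human liver microsomes (1 mg/mL) in 50 mM phosphate pH 7.4 with 3 mM MgCl2, 0.5 uM substrate, 0.5% DMSO, NADPH-generating system, 37 °C, triplicate, stopped at 0–3 h; depletion fitted mono-exponentially for CLin vitro. Unbound fraction from NSB-corrected serum ultrafiltration and 60-min blood/serum ratio. Scaled by 34 mg microsomal protein/g liver, hepatic blood flow 42.6 mL/h/g liver.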

CCCCCCCCCCCCCC[N+](C)(C)CCCCCCCCCCCCCC [C14-DDAC]
Maximum concentration ([1]; before COVID-19 (2019)): 0.522 ng/mL
Minimum concentration ([1]; before COVID-19 (2019)): <MDL
Median concentration ([1]; before COVID-19 (2019)): <MDL
Maximum concentration ([1]; during COVID-19 (2020)): 0.795 ng/mL
Minimum concentration ([1]; during COVID-19 (2020)): <MDL
Median concentration ([1]; during COVID-19 (2020)): <MDL

CCCCCCCCCCCCCC[N+](C)(C)C [C14-ATMAC]
Maximum concentration ([1]; before COVID-19 (2019)): 1.86 ng/mL
Minimum concentration ([1]; before COVID-19 (2019)): <MDL
Median concentration ([1]; before COVID-19 (2019)): 0.667 ng/mL
Maximum concentration ([1]; during COVID-19 (2020)): 3.75 ng/mL
Minimum concentration ([1]; during COVID-19 (2020)): <MDL
Median concentration ([1]; during COVID-19 (2020)): 0.929 ng/mL

CCCCCCCCCCCCCCCC[N+](C)(C)C [C16-ATMAC]
Maximum concentration ([1]; before COVID-19 (2019)): 5.65 ng/mL
Minimum concentration ([1]; before COVID-19 (2019)): <MDL
Median concentration ([1]; before COVID-19 (2019)): <MDL
Maximum concentration ([1]; during COVID-19 (2020)): 3.53 ng/mL
Minimum concentration ([1]; during COVID-19 (2020)): <MDL
Median concentration ([1]; during COVID-19 (2020)): 0.966 ng/mL

CCCCCCCCCCCCCCCCCC[N+](C)(C)Cc1ccccc1 [C18-BAC]
Maximum concentration ([1]; before COVID-19 (2019)): 2.14 ng/mL
Minimum concentration ([1]; before COVID-19 (2019)): <MDL
Median concentration ([1]; before COVID-19 (2019)): <MDL
Maximum concentration ([1]; during COVID-19 (2020)): 1.41 ng/mL
Minimum concentration ([1]; during COVID-19 (2020)): <MDL
Median concentration ([1]; during COVID-19 (2020)): 0.180 ng/mL

CCCCCCCCCC[N+](C)(C)Cc1ccccc1 [C10-BAC]
Maximum concentration ([1]; before COVID-19 (2019)): 0.166 ng/mL
Minimum concentration ([1]; before COVID-19 (2019)): <MDL
Median concentration ([1]; before COVID-19 (2019)): <MDL
Maximum concentration ([1]; during COVID-19 (2020)): 1.45 ng/mL
Minimum concentration ([1]; during COVID-19 (2020)): <MDL
Median concentration ([1]; during COVID-19 (2020)): <MDL

CCCCCCCCCCCCCCCC[N+](C)(C)CCCCCCCCCCCCCCCC [C16-DDAC]
Maximum concentration ([1]; before COVID-19 (2019)): 0.142 ng/mL
Minimum concentration ([1]; before COVID-19 (2019)): <MDL
Median concentration ([1]; before COVID-19 (2019)): <MDL
Maximum concentration ([1]; during COVID-19 (2020)): 0.576 ng/mL
Minimum concentration ([1]; during COVID-19 (2020)): <MDL
Median concentration ([1]; during COVID-19 (2020)): <MDL

CCCCCCCCCCCCCCCCCC[N+](C)(C)CCCCCCCCCCCCCCCCCC [C18-DDAC]
Maximum concentration ([1]; before COVID-19 (2019)): 5.77 ng/mL
Minimum concentration ([1]; before COVID-19 (2019)): <MDL
Median concentration ([1]; before COVID-19 (2019)): <MDL
Maximum concentration ([1]; during COVID-19 (2020)): 5.35 ng/mL
Minimum concentration ([1]; during COVID-19 (2020)): <MDL
Median concentration ([1]; during COVID-19 (2020)): <MDL

CCCCCCCCCC[N+](C)(C)CCCCCCCCCC [C10-DDAC]
Maximum concentration ([1]; before COVID-19 (2019)): 0.206 ng/mL
Minimum concentration ([1]; before COVID-19 (2019)): <MDL
Median concentration ([1]; before COVID-19 (2019)): <MDL
Maximum concentration ([1]; during COVID-19 (2020)): 0.620 ng/mL
Minimum concentration ([1]; during COVID-19 (2020)): <MDL
Median concentration ([1]; during COVID-19 (2020)): 0.089 ng/mL

CCCCCCCC[N+](C)(C)CCCCCCCC [C8-DDAC]
Maximum concentration ([1]; before COVID-19 (2019)): 0.447 ng/mL
Minimum concentration ([1]; before COVID-19 (2019)): <MDL
Median concentration ([1]; before COVID-19 (2019)): <MDL
Maximum concentration ([1]; during COVID-19 (2020)): 0.219 ng/mL
Minimum concentration ([1]; during COVID-19 (2020)): <MDL
Median concentration ([1]; during COVID-19 (2020)): <MDL

CCCCCCCC[N+](C)(C)Cc1ccccc1 [C8-BAC]
Maximum concentration ([1]; before COVID-19 (2019)): 0.196 ng/mL
Minimum concentration ([1]; before COVID-19 (2019)): <MDL
Median concentration ([1]; before COVID-19 (2019)): <MDL
Maximum concentration ([1]; during COVID-19 (2020)): 0.433 ng/mL
Minimum concentration ([1]; during COVID-19 (2020)): <MDL
Median concentration ([1]; during COVID-19 (2020)): 0.055 ng/mL

CCCCCCCCCCCCCCCCCC[N+](C)(C)C [C18-ATMAC]
Maximum concentration ([1]; before COVID-19 (2019)): 0.171 ng/mL
Minimum concentration ([1]; before COVID-19 (2019)): <MDL
Median concentration ([1]; before COVID-19 (2019)): <MDL
Maximum concentration ([1]; during COVID-19 (2020)): 3.62 ng/mL
Minimum concentration ([1]; during COVID-19 (2020)): <MDL
Median concentration ([1]; during COVID-19 (2020)): <MDL

CCCCCCCCCCCCCC[N+](C)(C)Cc1ccccc1 [C14-BAC]
Maximum concentration ([1]; before COVID-19 (2019)): 2.36 ng/mL
Minimum concentration ([1]; before COVID-19 (2019)): <MDL
Median concentration ([1]; before COVID-19 (2019)): 0.490 ng/mL
Maximum concentration ([1]; during COVID-19 (2020)): 40.1 ng/mL
Minimum concentration ([1]; during COVID-19 (2020)): <MDL
Median concentration ([1]; during COVID-19 (2020)): 1.14 ng/mL

CCCCCCCCCCCC[N+](C)(C)C [C12-ATMAC]
Maximum concentration ([1]; before COVID-19 (2019)): 8.55 ng/mL
Minimum concentration ([1]; before COVID-19 (2019)): <MDL
Median concentration ([1]; before COVID-19 (2019)): 0.981 ng/mL
Maximum concentration ([1]; during COVID-19 (2020)): 6.84 ng/mL
Minimum concentration ([1]; during COVID-19 (2020)): <MDL
Median concentration ([1]; during COVID-19 (2020)): 0.612 ng/mL
Fold lower CLinvivo than C14- and C16-ATMACs [2]: 2-4 times

CCCCCCCCCCCCCCCC[N+](C)(C)Cc1ccccc1 [C16-BAC]
Maximum concentration ([1]; before COVID-19 (2019)): 0.800 ng/mL
Minimum concentration ([1]; before COVID-19 (2019)): <MDL
Median concentration ([1]; before COVID-19 (2019)): 0.080 ng/mL
Maximum concentration ([1]; during COVID-19 (2020)): 16.4 ng/mL
Minimum concentration ([1]; during COVID-19 (2020)): <MDL
Median concentration ([1]; during COVID-19 (2020)): 0.346 ng/mL

CCCCCCCCCCCC[N+](C)(C)Cc1ccccc1 [C12-BAC]
Maximum concentration ([1]; before COVID-19 (2019)): 1.40 ng/mL
Minimum concentration ([1]; before COVID-19 (2019)): <MDL
Median concentration ([1]; before COVID-19 (2019)): 0.289 ng/mL
Maximum concentration ([1]; during COVID-19 (2020)): 22.1 ng/mL
Minimum concentration ([1]; during COVID-19 (2020)): <MDL
Median concentration ([1]; during COVID-19 (2020)): 0.634 ng/mL
